Measured values reported in ChEMBL document CHEMBL1145785, “Design, synthesis, and structure-activity relationships of alkylcarbamic acid aryl esters, a new class of fatty acid amide hydrolase inhibitors” (J Med Chem, 2003).

Key:
[1] = molecular target: T1, Fatty-acid amide hydrolase 1 (Rattus norvegicus, UniProt P97612); experiment: Inhibition of [3H]anandamide binding to fatty acid amide hydrolase of rat brain membrane
T1 sequence (P97612 whole entry): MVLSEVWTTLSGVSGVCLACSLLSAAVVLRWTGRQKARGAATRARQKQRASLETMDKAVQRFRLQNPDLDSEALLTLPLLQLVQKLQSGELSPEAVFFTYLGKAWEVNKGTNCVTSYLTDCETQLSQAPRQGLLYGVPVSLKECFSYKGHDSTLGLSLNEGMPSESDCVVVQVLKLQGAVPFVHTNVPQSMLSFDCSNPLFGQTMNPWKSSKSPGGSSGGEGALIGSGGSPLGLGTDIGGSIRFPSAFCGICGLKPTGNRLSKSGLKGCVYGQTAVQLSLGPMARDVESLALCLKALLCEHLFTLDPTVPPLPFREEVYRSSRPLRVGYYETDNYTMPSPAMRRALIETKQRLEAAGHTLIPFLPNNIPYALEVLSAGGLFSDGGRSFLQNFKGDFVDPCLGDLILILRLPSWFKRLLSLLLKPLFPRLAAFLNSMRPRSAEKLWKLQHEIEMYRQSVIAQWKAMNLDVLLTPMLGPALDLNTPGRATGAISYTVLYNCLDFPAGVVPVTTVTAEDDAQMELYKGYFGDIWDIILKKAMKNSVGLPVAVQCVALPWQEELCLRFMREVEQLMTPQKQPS
Outline: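 Membrane fractions prepared from rat brain homogenates; FAAH activity measured as hydrolysis of anandamide[ethanolamine-3H] (60 Ci/mmol) as substrate. Value reported as half-maximal inhibitory concentration (IC50) of FAAH activity.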

[2] = molecular target: T1, Fatty-acid amide hydrolase 1; experiment: Fatty acid amide hydrolase inhibitory activity in rat brain membrane using [3H]anandamide as a substrate; format: cell membranes
Outline: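 Membrane fractions prepared from rat brain homogenates. FAAH activity measured as hydrolysis of [3H]anandamide, radiolabelled on the ethanolamine (60 Ci/mmol), used as substrate. IC50 taken as the half-maximal concentration for inhibition of hydrolysis.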

IC50 [2]	SMILES	IC50 [1]
> 30 µM	CCNC(=O)Oc1ccc(C)cc1	
> 30 µM	S=C(NC1CCCCC1)Oc1ccc2ccccc2c1	
> 30 µM	S=C(NC1CCCCC1)Sc1ccc2ccccc2c1	
> 30 µM	O=C(Cc1ccc2ccccc2c1)NC1CCCCC1	
3.76 µM	CCCCCCOC(=O)NC1CCCCC1	
0.808 µM	Cc1cccc(OC(=O)NC2CCCCC2)c1	0.813 µM
3.78 µM	O=C(NC1CCCCC1)Oc1ccccc1	3.8 µM
> 30 µM	O=C(Nc1cccc(-c2ccccc2)c1)OC1CCCCC1	
> 30 µM	O=C(NC1CCCCC1)OCCCCCc1ccccc1	
> 30 µM	O=C(Nc1ccc2ccccc2c1)NC1CCCCC1	
15.6 µM	O=C(NC1CCCCC1)Sc1ccc2ccccc2c1	
3.53 µM	CCc1ccc2cc(OC(=O)NC3CCCCC3)ccc2c1	3.55 µM
> 30 µM	S=C(Nc1ccc2ccccc2c1)NC1CCCCC1	

The remaining lines, values behind:

SMILES	IC50 [2]	IC50 [1]
O=C(NC1CCCCC1)Oc1ccc(/C=C\c2ccccc2)cc1	0.266 µM	0.263 µM
CCCCNC(=O)Oc1ccc2cc(Br)ccc2c1		0.759 µM
O=C(NC1CCCCC1)Oc1ccc2cccc(Br)c2c1	0.174 µM	0.174 µM
CCCCNC(=O)Oc1ccc(F)cc1	11.5 µM	11.5 µM
Cc1ccc(OC(=O)NC2CCCCC2)cc1		5.37 µM
O=C(NC1CCCCC1)Oc1cccc(-c2ccccc2)c1		0.0631 µM
CCCCCc1cccc(OC(=O)NC2CCCCC2)c1	0.188 µM	0.186 µM
CCCCNC(=O)Oc1ccc(OCc2ccccc2)cc1	0.39 µM	0.389 µM
O=C(NC1CCCCC1)Oc1ccc(-c2ccccc2)cc1		2.29 µM
O=C(NC1CCCCC1)Oc1ccc(/C=C/c2ccccc2)cc1		3.31 µM
O=C(NC1CCCCC1)Oc1ccc2ccccc2c1		0.324 µM
CNC(=O)Oc1ccc2ccccc2c1	18.3 µM	
CNC(=O)Oc1cccc2ccccc12 [CARBARIL]	> 30 µM	
